Bioassay records from PubChem BioAssay.
An excerpt weighted towards active compounds, which were near 1.4% of everything screened.
iPSC survival up – enhancers of human iPSC single-cell survival; hiPSC single-cell survival, ATPlite luminescence; 100% = ROCK inhibitor wells, 0% = DMSO; 0.044% of 360,000 active; survival enhancement, % at 20 µM; in the data active = survival enhancement above about 18%;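 note: cells exposed to compounds for 16 hours before the ATP read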
MT1-MMP act inh – inhibitors of human MT1-MMP activation. P50281. HT1080 RFP-PRO-GFP cells, GFP/RFP ratio fluorescence, overnight; percent of plate control window, DMSO zero. GFP/RFP ratio change, % at 20 µM. 0.061% of 360,000 active. AID 651647;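 active = GFP/RFP ratio change of at least 30% with cell ATP level not reduced by more than half and red fluorescence within 50% of control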
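system = RFP-PRO-GFP reporter HT1080 cells | dosing = 20 µM single dose, 1% DMSO | timing = overnight cell settling, then overnight compound exposure, 37 °C, 5% CO2 | read-out basis = GFP/RFP fluorescence ratio | controls = DMSO and RFP-L50D-GFP cell wells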
CendR NRP1 mod – NRP-1/CendR interaction modulation | FAM-RPARPAR peptide binding to NRP-1, fluorescence polarization | inhibition, % at 25 µM | AID 602438 | 0.85% of 360,000 active;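 active = inhibition or corrected inhibition above about 18%, plus a signal ratio from 0.5 to 1.5, limit read from the data, passing the limit was not always enough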
SKN-1 inh – blocks SKN-1 activity in C. elegans; C. elegans VP596 Pgst-4::GFP/RFP ratio, acrylamide-induced, 24 h; inhibition, % at 21.8 µM; 0.49% of 360,000 active; AID 624304;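 active = interference check ratio from 0.5 to 1.5 plus GFP to RFP signal ratio inhibition reaching or exceeding a fixed threshold, cut at about 30% in these data, passing the limit was not always enough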
Numbers without * were called inactive; . = not tested or not shown.

SMILES | iPSC survival up | MT1-MMP act inh | CendR NRP1 mod | SKN-1 inh
COc1ccc(S(=O)(=O)N2CC(C(=O)O)Oc3ccc(Cl)cc32)cc1 (stereo not drawn) | 0 | 2 | -1 | -13
O=C(CSc1nccc(-c2ccc(Br)cc2)n1)NCCc1ccccc1 | -3 | 1 | 28* | 13
Cc1cc(NS(=O)(=O)c2ccc(NC(=O)CCCC(=O)O)cc2)nc(C)n1 | 0 | -2 | 45* | 1
COC(=O)[C@H]1CN(C(=O)c2ccccc2)C(=O)N1 | 1 | 5 | 25* | 4
c1ccc(CNc2ncnc3c2cnn3-c2ccccc2)cc1 | -3 | 11 | 9 | -17
O=C(NNC1CC(=O)N(c2ccc(F)cc2)C1=O)c1cccnc1 (stereo not drawn) | 0 | 3 | 9 | 1
Cc1cc(N2CCCC2=O)ccc1S(=O)(=O)N1CCOCC1 | 0 | -2 | 5 | 7
Cc1cc2ccccc2n1CCNC(=O)C1CCCC1 | 2 | 56 | 15 | 38*
CN1CCC(N(C)C(=O)c2ccc(Cl)c(S(=O)(=O)N(C)c3ccc(Cl)cc3)c2)CC1 | -2 | -8 | 33* | 12
CCN(CC(=O)Nc1ccccc1C(F)(F)F)C(=O)Cc1cccs1 | 0 | 2 | -4 | 20
Cc1ccc(-c2nnc(SCC(=O)N3c4ccccc4NC(=O)C3(C)C)n2N)cc1 | 0 | -1 | -2 | 19
COc1ccc(CSc2nnc(NC(C)=O)s2)cc1[N+](=O)[O-] | -2 | -1 | 4 | 6
COc1ccc(NC(=O)C2Cc3ccccc3CN2C(=O)c2ccccc2)cn1 (stereo not drawn) | -3 | -22 | 25* | -13
CCCCCCCSc1nsc(N)n1 | 1 | 0 | 19 | -3
O=C(Cn1cnc2cc([N+](=O)[O-])ccc2c1=O)NCCc1ccc(Cl)cc1 | -1 | -2 | 20* | 2
COCCOC1CCN(C(=O)C2CCC(=O)N(Cc3cccc(F)c3)C2)CC1 (stereo not drawn) | 0 | . | 1 | 12
COc1ccc2c(=O)c3c(=O)n(Cc4ccccc4)c(C(C)C)nc3oc2c1 | 2 | 1 | -3 | 18
O=C(NNC(=O)c1cccs1)c1ccccc1 | -3 | 2 | 6 | -2
CCC(CC)C(=O)N1CC(=O)Nc2ccc(F)cc2C1c1ccc(F)cc1 (stereo not drawn) | -1 | 0 | 3 | -1
Cc1ccc(CNC(=O)COC(=O)c2c(C)noc2C)cc1 | -2 | 1 | 1 | 6
COc1ccc2nc3cccc(OC)c3nc2c1 | -1 | 4 | 31* | -1
CCOC(=O)c1c(NC(=O)COC(=O)Cn2cnc3ccccc32)sc2c1CCC(C)C2 (stereo not drawn) | 2 | 2 | 33* | 5
O=S(=O)(Nc1cccc(Cl)c1)c1cccc(-n2cnnn2)c1 | 1 | 2 | 20* | 5
Cc1cccc(C)c1Nc1nnc(SCC(=O)Nc2cc(S(=O)(=O)N3CCCCC3)ccc2Cl)s1 | -1 | -4 | 26* | -8
COc1ccc(C(C(=O)NC(C)(C)C)N(C(=O)CCC(=O)Nc2cc(C)on2)c2ccc(C)c(C)c2)cc1 (stereo not drawn) | 0 | -4 | 4 | -6
SMILES | iPSC survival up | MT1-MMP act inh | CendR NRP1 mod | SKN-1 inh
O=[N+]([O-])c1ccc(N2CCc3ccccc3C2)cc1 | 2 | 2 | 5 | 44*
C[C@H](CO)N1C[C@H](C)[C@@H](CN(C)S(=O)(=O)c2ccc(F)cc2)Oc2ccc(NC(=O)Nc3ccc4c(c3)OCO4)cc2C1=O | 0 | 1 | -16 | 10
Cc1ccc(NC(=O)CSc2nc(O)cc(=O)n2-c2ccc(C)cc2)cc1 | 0 | -2 | 4 | -6
CC1=C(C(=O)OCc2ccccc2)C(c2ccc([N+](=O)[O-])cc2)NC(=O)N1CCCCCC(=O)O (stereo not drawn) | 4 | 0 | 2 | 8
O=C(NCCCN1CCCCCC1)C1CC(=O)N(CCc2ccccc2)C1 (stereo not drawn) | 19* | 3 | 23* | 1
O=[N+]([O-])c1cc(-c2csc(NCCc3nc4cc(C(F)(F)F)ccc4n3CCCO)n2)ccc1Cl | -2 | 15 | 28* | -12
COC/C=C/C1=CC2=CC(=O)C(C)(OC(=O)c3cnc4ccccc4n3)C(=O)C2=CN1Cc1ccco1 (stereo not drawn) | -2 | 4 | 30* | 13
N/C(=N\N=C/c1ccc(F)cc1)N/N=C\c1ccc(F)cc1 | -1 | 10 | 8 | 51*
COc1cc(/C=C/C(=O)N(C)CC(=O)Nc2ccccc2SC)cc(OC)c1OC | 0 | 2 | -50 | 9
C=CCn1c(-c2ccccc2)cc(SC)c(C#N)c1=O | 1 | -6 | -8 | 0
Cc1ccc(C(=O)NCCOc2cccc(C)c2)cc1 | -1 | -5 | 11 | 9
c1ccc(N=Nc2ccc(C3=NCCO3)cc2)cc1 | -4 | 4 | -8 | 53*
COc1ccc(S(=O)(=O)NCc2cc(=O)n(C)c(=O)n2C)cc1C | -1 | 1 | -5 | -1
